pIC50: −log10 of the molar value. The source made the active and inactive calls. The calls are words filed in the database; no cut-off is given here.
What was measured:
[1] = Inhibition of LPS-induced NF-kappaB activation in mouse RAW264.7 cells after 18 hrs by luciferase assay; type: cell-based; details: RAW264.7, 18 h
Summary of the method: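 RAW264.7 cells stably carrying an NF-κB luciferase reporter plated at 5 × 10⁴ per well and allowed 24 h recovery. Then treated with compound plus LPS 100 ng/mL for 18 h. Lysates read after adding luciferase assay reagent. IC50 given as mean ± SE, n = 3.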

RAW264.7 [2] = assay: Cytotoxicity against mouse RAW264.7 cells after 18 hrs by MTT assay; type: cell-based; details: RAW264.7, 18 h
Summary of the method: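 Murine macrophage RAW264.7 cells exposed to compound about 18 h, tested at 6.25–100 µM from DMSO stock. MTT added for 2 h, formazan dissolved in DMSO and read at 570 nm. IC50 given as mean ± SE, n = 3.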

PC-3 = assay: Cytotoxicity against human PC3 cells up to 100 uM after 20 hrs by MTT assay; type: cell-based; details: pc-3, 20 h
Summary of the method: (§1)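 Non-tumorigenic MCF-10A and tumorigenic MCF-7, MDA-MB-231, PC3 and LNCaP cells grown in 96-well plates in their own growth media. Treated with 6.25, 12.5, 25, 50 or 100 µM compound from DMSO stock for 20 h, then MTT added for 2 h. Formazan dissolved in DMSO and absorbance read at 570 nm.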

LNCaP = assay: Cytotoxicity against human LNCAP cells up to 100 uM after 20 hrs by MTT assay; type: cell-based; summary of the method: as §1
MCF7 = assay: Cytotoxicity against human MCF7 cells up to 100 uM after 20 hrs by MTT assay; type: cell-based; details: mcf7, 20 h; summary of the method: as §1
MDA-MB-231 = assay: Cytotoxicity against human MDA-MB-231 cells up to 100 uM after 20 hrs by MTT assay; type: cell-based; details: mda-mb-231, 20 h; summary of the method: as §1
MCF-10A = assay: Cytotoxicity against human MCF10A cells up to 100 uM after 20 hrs by MTT assay; type: cell-based; summary of the method: as §1
RAW264.7 [3] = assay: Antiinflammatory activity in mouse RAW264.7 cells assessed as reduction of LPS-induced IFN-beta mRNA expression by quantitative real-time PCR analysis; type: functional, cell-based
Summary of the method: (§2)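 Cells treated with compound (0.7–12.5 µM) plus LPS 100 ng/mL. Total RNA analysed by SYBR Green real-time qPCR, with each gene normalised to GAPDH. Mean ± SD of three independent experiments; one-way ANOVA, p < 0.05 taken as significant.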

RAW264.7 [4] = assay: Antiinflammatory activity in mouse RAW264.7 cells assessed as reduction of LPS-induced IL-6 mRNA expression by quantitative real-time PCR analysis; type: functional, cell-based; summary of the method: as §2
RAW264.7 [5] = assay: Antiinflammatory activity in mouse RAW264.7 cells assessed as reduction of LPS-induced G-CSF mRNA expression by quantitative real-time PCR analysis; type: functional, cell-based; summary of the method: as §2
RAW264.7 [6] = assay: Antiinflammatory activity in mouse RAW264.7 cells assessed as reduction of LPS-induced MCP1 mRNA expression by quantitative real-time PCR analysis; type: functional, cell-based; summary of the method: as §2
RAW264.7 [7] = assay: Antiinflammatory activity in mouse RAW264.7 cells assessed as reduction of LPS-induced IL-1beta mRNA expression by quantitative real-time PCR analysis; type: functional, cell-based; summary of the method: as §2
RAW264.7 [8] = assay: Antiinflammatory activity in mouse RAW264.7 cells assessed as reduction of LPS-induced IP-10 mRNA expression by quantitative real-time PCR analysis; type: functional, cell-based; summary of the method: as §2
RAW264.7 [9] = assay: Antiinflammatory activity in mouse RAW264.7 cells assessed as reduction of LPS-induced COX2 mRNA expression by quantitative real-time PCR analysis; type: functional, cell-based; summary of the method: as §2
RAW264.7 [10] = assay: Antiinflammatory activity in mouse RAW264.7 cells assessed as reduction of LPS-induced iNOS mRNA expression by quantitative real-time PCR analysis; type: functional, cell-based; summary of the method: as §2
RAW264.7 [11] = assay: Antiinflammatory activity in mouse RAW264.7 cells assessed as reduction of LPS-induced COX2 expression at 5 uM after 4 hrs by Western blot analysis; type: functional, cell-based
Summary of the method: (§3)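 Near-confluent cells treated with rising compound concentrations (1.5–12.0 µM) plus LPS for 4 h at 37 °C. Lysed directly in SDS loading buffer, sonicated, heated, run on 4–15% gels, then transferred. Probed for phospho-IκBα, IκBα, iNOS and COX-2, with β-actin as the loading reference; HRP secondaries used.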

RAW264.7 [12] = assay: Antiinflammatory activity in mouse RAW264.7 cells assessed as reduction of LPS-induced iNOS expression at 5 uM after 4 hrs by Western blot analysis; type: functional, cell-based; summary of the method: as §3
RAW264.7 [13] = assay: Inhibition of LPS-induced NF-kappaB activation in mouse RAW264.7 cells assessed as reduction of IkappaBalpha phosphorylation at 1.5 to 12 uM after 4 hrs by Western blot analysis; type: cell-based; summary of the method: as §3
RAW264.7 [14] = assay: Antiinflammatory activity in mouse RAW264.7 cells assessed as inhibition of LPS-induced nitric oxide production after 24 hrs by Griess assay; type: functional, cell-based; details: RAW264.7, 24 h
Summary of the method: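 Cells plated in RPMI1640, 24 h at 37 °C; medium changed, then compound plus E. coli 055:B5 LPS added. Supernatant mixed with Griess reagent (sulfanilamide/naphthylethylenediamine in H3PO4), 30 min at room temperature in the dark. IC50 given as mean ± SE, n = 3.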

Row | pIC50 [1] | pIC50 (RAW264.7 [3]) | pIC50 (RAW264.7 [4]) | pIC50 (RAW264.7 [5]) | pIC50 (RAW264.7 [6]) | pIC50 (RAW264.7 [7]) | pIC50 (RAW264.7 [8]) | pIC50 (RAW264.7 [9]) | pIC50 (RAW264.7 [10]) | pIC50 (RAW264.7 [14]) | SMILES | pIC50 (RAW264.7 [2]) | Activity (PC-3) | Activity (LNCaP) | Activity (MCF7) | Activity (MDA-MB-231) | Activity (MCF-10A) | inhibition (RAW264.7 [11]) | inhibition (RAW264.7 [12]) | inhibition (RAW264.7 [13])
1 | 4.56 | – | – | – | – | – | – | – | – | – | O=C1C=CC[C@H](/C=C/c2ccccc2)O1 [GONIOTHALAMIN] | 4.47 | – | – | – | – | – | – | – | –
2 | 5.17 | 6.10 | 6.05 | 5.40 | 5.40 | 5.52 | 5.30 | 5.52 | 5.70 | 6.10 | O=C1C=C[C@@H]2O[C@H](c3ccccc3)[C@@H](O)[C@@H]2O1 [ALTHOLACTONE] | 4.36 | Non-toxic | Non-toxic | Non-toxic | Non-toxic | Non-toxic | Active | Active | Active
3 | 4.46 | – | – | – | – | – | – | – | – | – | CC(=O)O[C@H]1[C@@H]2OC(=O)C=C[C@@H]2O[C@@H]1c1ccccc1 [(+)-3-O-ACETYLALTHOLACTONE] | 4.44 | – | – | – | – | – | – | – | –

Reference: ChEMBL document CHEMBL2396631, “(+)-Altholactone exhibits broad spectrum immune modulating activity by inhibiting the activation of pro-inflammatory cytokines in RAW 264.7 cell lines” (Bioorg Med Chem, 2013)
